Test results as given in ChEMBL document CHEMBL1649165, “Activity profile in vitro of micafungin against Spanish clinical isolates of common and emerging species of yeasts and molds” (2009).
Values after ≈ are worked out from the molar mass of the structure shown.

Key:
Format in all cases: functional
Candida albicans = assay: Antimicrobial activity against Candida albicans by broth microdilution method
In short: (§1)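 Clinical isolates from human patients, tested by broth microdilution using the AFST-EUCAST reference procedure for fermentative yeasts. The MIC was read per that reference method.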

Candida tropicalis = assay: Antimicrobial activity against Candida tropicalis by broth microdilution method; in short: as §1
Pichia kudriavzevii = assay: Antimicrobial activity against Candida krusei by broth microdilution method; in short: as §1
Clavispora lusitaniae = assay: Antimicrobial activity against Candida lusitaniae by broth microdilution method; in short: as §1
Debaryomyces hansenii = assay: Antimicrobial activity against Candida famata by broth microdilution method; in short: as §1
Pichia norvegensis = assay: Antimicrobial activity against Candida norvegensis by broth microdilution method; in short: as §1
Candida metapsilosis = assay: Antimicrobial activity against Candida metapsilosis by broth microdilution method; settings: Lodderomyces metapsilosis; in short: as §1
Candida orthopsilosis = assay: Antimicrobial activity against Candida orthopsilosis by broth microdilution method; settings: Lodderomyces orthopsilosis; in short: as §1
[1] = system: Kazachstania pintolopesii; assay: Antimicrobial activity against Candida pintolopesii by broth microdilution method; settings: Arxiozyma pintolopesii; in short: as §1
[Candida] zeylanoides = Antimicrobial activity against Candida zeylanoides by broth microdilution method; settings: Dujonia zeylanoides; in short: as §1
Saccharomyces cerevisiae = assay: Antimicrobial activity against Saccharomyces cerevisiae by broth microdilution method
[2] = system: Cryptococcus deneoformans; assay: Antimicrobial activity against Cryptococcus neoformans var. neoformans by broth microdilution method
In short: (§2)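 Clinical isolates of nonfermentative yeasts, tested by broth microdilution following EUCAST recommendations. The only change from that method was a minor modification to improve growth.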

Trichosporon asahii = assay: Antimicrobial activity against Trichosporon asahii by broth microdilution method
In short: (§3)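 Nonfermentative yeast clinical isolates (Rhodotorula, Trichosporon) tested by broth microdilution. The EUCAST yeast recommendations were followed strictly, with one minor modification to improve growth. MIC was read as the endpoint.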

Trichosporon inkin = assay: Antimicrobial activity against Trichosporon inkin by broth microdilution method; in short: as §3
Trichosporon jirovecii = assay: Antimicrobial activity against Trichosporon jirovecii by broth microdilution method; settings: Cutaneotrichosporon jirovecii; in short: as §3
Naganishia albida = assay: Antimicrobial activity against Cryptococcus albidus by broth microdilution method; in short: as §2
Ustilago = assay: Antimicrobial activity against Ustilago spp by broth microdilution method
Trichosporon domesticum = assay: Antimicrobial activity against Trichosporon mycotoxinivorans by broth microdilution method; settings: Apiotrichum domesticum
In short: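 Spanish human clinical isolates were tested as nonfermentative yeasts by broth microdilution. The method strictly followed the EUCAST recommendations, with a minor modification to improve growth, and the read-out was the MIC.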

Trichosporon = assay: Antimicrobial activity against Trichosporon spp. by broth microdilution method; in short: as §3
Aspergillus versicolor = assay: Antimicrobial activity against Aspergillus versicolor by broth microdilution method
In short: (§4)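 Clinical mould isolates, tested by broth microdilution using the AFST-EUCAST reference method for filamentous fungi. For echinocandins, the endpoint was the minimum effective concentration: the lowest drug concentration giving aberrant hyphal growth, read with an inverted microscope.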

Aspergillus ustus = assay: Antimicrobial activity against Aspergillus ustus by broth microdilution method; in short: as §4
Fennellia nivea = assay: Antimicrobial activity against Aspergillus niveus by broth microdilution method; in short: as §4
Aspergillus = assay: Antimicrobial activity against Aspergillus spp. by broth microdilution method; in short: as §4
Fusarium solani = assay: Antimicrobial activity against Fusarium solani by broth microdilution method
In short: (§5)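 Filamentous fungus clinical isolates tested by the AFST-EUCAST reference broth microdilution method for moulds. For echinocandins, the endpoint was the minimum effective concentration: the lowest drug concentration giving aberrant hyphal growth, read with an inverted microscope.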

Paecilomyces lilacinus = assay: Antimicrobial activity against Paecilomyces lilacinus by broth microdilution method; settings: Purpureocillium lilacinum; in short: as §5
Acremonium sp. = assay: Antimicrobial activity against Acremonium sp.by broth microdilution method; in short: as §4
[3] = system: Scopulariopsis brevicaulis; assay: Antimicrobial activity against Scopulariopsis brevicaulis by broth microdilution method; in short: as §5
Phialemonium curvatum = assay: Antimicrobial activity against Phialemonium curvatum by broth microdilution method; settings: Thyridium curvatum; in short: as §5
[4] = Antimicrobial activity against Hormographiella aspergillata by broth microdilution method; settings: Coprinopsis cinerea; in short: as §5
Coprinellus domesticus = assay: Antimicrobial activity against Hormographiella verticillata by broth microdilution method; in short: as §5
Neurospora sitophila = assay: Antimicrobial activity against Chrysonilia sitophila by broth microdilution method; in short: as §4
Scedosporium apiospermum = assay: Antimicrobial activity against Scedosporium apiospermum by broth microdilution method; in short: as §5
Exophiala dermatitidis = assay: Antimicrobial activity against Exophiala dermatitidis by broth microdilution method
Cladosporium = assay: Antimicrobial activity against Cladosporium spp. by broth microdilution method; in short: as §4
[5] = system: Cladophialophora bantiana; assay: Antimicrobial activity against Cladophialophora bantiana by broth microdilution method; in short: as §4
Scytalidium hyalinum = assay: Antimicrobial activity against Scytalidium hyalinum by broth microdilution method; settings: Neoscytalidium hyalinum; in short: as §5
Lecythophora hoffmannii = assay: Antimicrobial activity against Lecythophora hoffmannii by broth microdilution method; settings: Coniochaeta hoffmannii; in short: as §5
Lichtheimia corymbifera = assay: Antimicrobial activity against Mycocladus corymbiferus by broth microdilution method; in short: as §5
Mucor = assay: Antimicrobial activity against Mucor spp.by broth microdilution method; in short: as §5
[6] = system: Cunninghamella bertholletiae; assay: Antimicrobial activity against Cunninghamella bertholletiae by broth microdilution method; in short: as §4
Rhizomucor = assay: Antimicrobial activity against Rhizomucor spp.by broth microdilution method; in short: as §5
Saksenaea vasiformis = assay: Antimicrobial activity against Saksenaea vasiformis by broth microdilution method; in short: as §5
Exophiala jeanselmei = assay: Antimicrobial activity against Exophiala jeanselmei by broth microdilution method
Beauveria bassiana = assay: Antimicrobial activity against Beauveria bassiana by broth microdilution method; in short: as §4

C[C@@H](c1ncncc1F)[C@](O)(Cn1cncn1)c1ccc(F)cc1F [VORICONAZOLE]
MIC50 (Candida albicans): 0.02 mg/L (≈ 0.0573 µM) | MIC90 (Candida albicans): 0.02 mg/L (≈ 0.0573 µM) | MIC50 (Candida tropicalis): 0.03 mg/L (≈ 0.0859 µM) | MIC90 (Candida tropicalis): 0.12 mg/L (≈ 0.344 µM) | MIC50 (Pichia kudriavzevii): 0.25 mg/L (≈ 0.716 µM) | MIC90 (Pichia kudriavzevii): 0.5 mg/L (≈ 1.43 µM) | MIC50 (Clavispora lusitaniae): 0.02 mg/L (≈ 0.0573 µM) | MIC90 (Clavispora lusitaniae): 0.02 mg/L (≈ 0.0573 µM) | MIC50 (Debaryomyces hansenii): 0.12 mg/L (≈ 0.344 µM) | MIC90 (Debaryomyces hansenii): > 8 mg/L | MIC50 (Pichia norvegensis): 0.12 mg/L (≈ 0.344 µM) | MIC90 (Pichia norvegensis): > 8 mg/L | MIC50 (Candida metapsilosis): 0.12 mg/L (≈ 0.344 µM) | MIC90 (Candida metapsilosis): > 8 mg/L | MIC50 (Candida orthopsilosis): 0.12 mg/L (≈ 0.344 µM) | MIC90 (Candida orthopsilosis): > 8 mg/L | MIC50 [1]: 0.12 mg/L (≈ 0.344 µM) | MIC90 [1]: > 8 mg/L | MIC50 ([Candida] zeylanoides): 0.12 mg/L (≈ 0.344 µM) | MIC90 ([Candida] zeylanoides): > 8 mg/L | MIC50 (Saccharomyces cerevisiae): 0.06 mg/L (≈ 0.172 µM) | MIC90 (Saccharomyces cerevisiae): 0.5 mg/L (≈ 1.43 µM) | MIC50 [2]: 0.12 mg/L (≈ 0.344 µM) | MIC90 [2]: 0.5 mg/L (≈ 1.43 µM) | MIC50 (Trichosporon asahii): 0.25 mg/L (≈ 0.716 µM) | MIC90 (Trichosporon asahii): > 8 mg/L | MIC50 (Trichosporon inkin): 0.06 mg/L (≈ 0.172 µM) | MIC90 (Trichosporon inkin): 0.12 mg/L (≈ 0.344 µM) | MIC50 (Trichosporon jirovecii): 0.5 mg/L (≈ 1.43 µM) | MIC90 (Trichosporon jirovecii): > 8 mg/L | MIC50 (Naganishia albida): 0.5 mg/L (≈ 1.43 µM) | MIC90 (Naganishia albida): > 8 mg/L | MIC50 (Ustilago): 0.5 mg/L (≈ 1.43 µM) | MIC90 (Ustilago): > 8 mg/L | MIC50 (Trichosporon domesticum): 0.5 mg/L (≈ 1.43 µM) | MIC90 (Trichosporon domesticum): > 8 mg/L | MIC50 (Trichosporon): 0.5 mg/L (≈ 1.43 µM) | MIC90 (Trichosporon): > 8 mg/L | MIC50 (Aspergillus versicolor): 1 mg/L (≈ 2.86 µM) | MIC90 (Aspergillus versicolor): 2 mg/L (≈ 5.73 µM) | MIC50 (Aspergillus ustus): 0.25 mg/L (≈ 0.716 µM) | MIC90 (Aspergillus ustus): > 8 mg/L | MIC50 (Fennellia nivea): 0.25 mg/L (≈ 0.716 µM) | MIC90 (Fennellia nivea): > 8 mg/L | MIC50 (Aspergillus): 0.25 mg/L (≈ 0.716 µM) | MIC90 (Aspergillus): > 8 mg/L | MIC50 (Fusarium solani): > 8 mg/L | MIC90 (Fusarium solani): 4 mg/L (≈ 11.5 µM) | MIC50 (Paecilomyces lilacinus): 0.5 mg/L (≈ 1.43 µM) | MIC90 (Paecilomyces lilacinus): > 8 mg/L | MIC50 (Acremonium sp.): 4 mg/L (≈ 11.5 µM) | MIC90 (Acremonium sp.): > 8 mg/L | MIC50 [3]: 4 mg/L (≈ 11.5 µM) | MIC90 [3]: > 8 mg/L | MIC50 (Phialemonium curvatum): 4 mg/L (≈ 11.5 µM) | MIC90 (Phialemonium curvatum): > 8 mg/L | MIC50 [4]: 4 mg/L (≈ 11.5 µM) | MIC90 [4]: > 8 mg/L | MIC50 (Coprinellus domesticus): 4 mg/L (≈ 11.5 µM) | MIC90 (Coprinellus domesticus): > 8 mg/L | MIC50 (Neurospora sitophila): 4 mg/L (≈ 11.5 µM) | MIC90 (Neurospora sitophila): > 8 mg/L | MIC50 (Scedosporium apiospermum): 0.5 mg/L (≈ 1.43 µM) | MIC90 (Scedosporium apiospermum): 2 mg/L (≈ 5.73 µM) | MIC50 (Exophiala dermatitidis): 0.06 mg/L (≈ 0.172 µM) | MIC90 (Exophiala dermatitidis): > 8 mg/L | MIC50 (Cladosporium): 0.06 mg/L (≈ 0.172 µM) | MIC90 (Cladosporium): > 8 mg/L | MIC50 [5]: 0.06 mg/L (≈ 0.172 µM) | MIC90 [5]: > 8 mg/L | MIC50 (Scytalidium hyalinum): 0.06 mg/L (≈ 0.172 µM) | MIC90 (Scytalidium hyalinum): > 8 mg/L | MIC50 (Lecythophora hoffmannii): 0.06 mg/L (≈ 0.172 µM) | MIC90 (Lecythophora hoffmannii): > 8 mg/L | MIC50 (Lichtheimia corymbifera): > 8 mg/L | MIC90 (Lichtheimia corymbifera): > 8 mg/L | MIC50 (Mucor): > 8 mg/L | MIC90 (Mucor): > 8 mg/L | MIC50 [6]: > 8 mg/L | MIC90 [6]: > 8 mg/L | MIC50 (Rhizomucor): > 8 mg/L | MIC90 (Rhizomucor): > 8 mg/L | MIC50 (Saksenaea vasiformis): > 8 mg/L | MIC90 (Saksenaea vasiformis): > 8 mg/L | MIC50 (Exophiala jeanselmei): 0.06 mg/L (≈ 0.172 µM) | MIC90 (Exophiala jeanselmei): > 8 mg/L | MIC50 (Beauveria bassiana): 4 mg/L (≈ 11.5 µM) | MIC90 (Beauveria bassiana): > 8 mg/L
